PMC6643050 (Lipids, 2018)
Where “and” joins values, the source holds several entries; their conditions need not be identical. Equal values may be shown once.

Assays:
[1] = target: T1, Δ^1–28 L-PGDS (Homo sapiens, UniProt P41222); experiment: Fluorescence displacement binding assay; conditions: for Binding to Δ^1–28 L-PGDS, DAUDA displacement: DAUDA probe
T1 sequence (P41222 29-190): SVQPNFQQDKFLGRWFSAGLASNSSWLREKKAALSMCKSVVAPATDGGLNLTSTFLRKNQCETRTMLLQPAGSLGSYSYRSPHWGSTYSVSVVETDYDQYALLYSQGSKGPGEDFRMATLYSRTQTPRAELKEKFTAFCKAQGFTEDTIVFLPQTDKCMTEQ

[2] = target: T1, Δ^1–28 L-PGDS; experiment: Intrinsic tryptophan fluorescence quenching assay; assay type: binding; conditions: compound 20 μM, L-PGDS 1.5 μM, pH 8.0; mean ± SE
Summary of the method: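 Recombinant human Δ1–28 L-PGDS, delipidated on hydroxypropyl-beaded dextran (1 h, 37 °C), used at 1.5 μM in 5 mM Tris–HCl pH 8.0. Test compound (2 mM DMSO stock) added at 20 μM final; equilibrated 30 min at 25 °C. Tryptophan fluorescence read at ex/em 282/340 nm and corrected for nonspecific effects with N-acetyl-L-tryptophanamide (1.5 μM). Reported relative to vehicle; ≥3 independent assays.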

[3] = target: T1, Δ^1–28 L-PGDS; experiment: Determination of fluorescent probe binding affinity
[4] = target: L-PGDS; conditions: known high-affinity L-PGDS ligand; ref Breustedt et al., 2006; cited from earlier work
[5] = DAUDA (500 nM) displacement, L-PGDS 3 μM, pH 7.6, 25 °C, mean ± SE
[6] = Ki, DAUDA (500 nM) displacement, L-PGDS 3 μM, pH 7.6, 25 °C, mean ± SE

Compound | Quenching (%), fluorescence reduction relative to vehicle-treated Δ^1–28 L-PGDS [2] [%] | Ki [1, 6] | further results
11-hydroxy-Δ^9-tetrahydrocannabinol [11-OH-THC] | 9.7 ± 1.3 | – | Ki [1, 5]: 61 ± 14 µM; Ki ([1]; DAUDA displacement): 61 ± 14 µM
CCCCC/C=C\C/C=C\C/C=C\C/C=C\CCCC(=O)OC(CO)CO [2-AG, 2-arachidonoylglycerol] | −0.8 ± 3.0 | > 200 µM | Binding to Δ^1–28 L-PGDS, DAUDA displacement [1]: did not bind
CCCCC/C=C\C/C=C\C/C=C\C/C=C\CCCC(=O)NCCO [AEA, N-arachidonoylethanolamine] | 3.1 ± 3.3 | > 200 µM | Affinity for Δ^1–28 L-PGDS, ANS displacement ([1]; ANS probe (500 nM)): lack of affinity; Binding to Δ^1–28 L-PGDS, DAUDA displacement [1]: did not bind
CCCCCCC(C)(C)c1cc(O)c2c(c1)OC(C)(C)[C@@H]1CC=C(C(=O)O)C[C@@H]21 [AJA, ajulemic acid] | 21.9 ± 2.9 | 2.2 µM and 2.3 µM | –
O=S(=O)(O)c1cccc2cccc(Nc3ccccc3)c12 [ANS, 1-anilinonaphthalene-8-sulfonic acid] | – | – | Kd [3]: 3400 ± 800 nM
C=C(C)[C@@H]1CCC(C)=C[C@H]1c1c(O)cc(CCCCC)cc1O [CBD, cannabidiol] | 7.2 ± 2.1 | 77.9 ± 3.9 µM | –
CN(C)c1cccc2c(S(=O)(=O)NCCCCCCCCCCC(=O)O)cccc12 [DAUDA, 11-(dansylamino)undecanoic acid] | – | – | Kd [3]: 960 ± 80 nM
CCCCCCC(CCCCCCCCCCC(=O)O)N(C)c1ccc([N+](=O)[O-])c2nonc12 (centres unmarked) [NBD-stearate, 12-N-methyl-(7-nitrobenz-2-oxa-1,3-diazo)aminostearic acid] | – | – | Binding of fluorescent probe ([3]; L-PGDS 1 μM titrated with probe): did not exhibit appreciable binding
CCCCCCCC/C=C\CCCCCCCC(=O)NCCO [OEA, oleoylethanolamide] | −0.9 ± 2.1 | > 200 µM | Binding to Δ^1–28 L-PGDS, DAUDA displacement [1]: did not display any appreciable binding
CCCCCCCC/C=C\CCCCCCCC(=O)O [OLA, oleic acid] | 15.1 ± 3.7 | 1.8 ± 0.9 µM | –
CCCCCCCC/C=C\CCCCCCCC(N)=O [Oleamide] | 3.6 ± 2.0 | > 200 µM | –
CCCCCCCCCCCCCCCC(=O)NCCO [PEA, palmitoylethanolamide] | 1.3 ± 4.7 | > 200 µM | Binding to Δ^1–28 L-PGDS, DAUDA displacement [1]: did not display any appreciable binding
CCCCC[C@H](O)/C=C/[C@H]1[C@H](O)CC(=O)[C@@H]1C/C=C\CCCC(=O)O [PGE2, prostaglandin E2] | 6.5 ± 1.5 | 128 ± 16 µM | –
CCCCC[C@H](O)/C=C/[C@@H]1[C@@H](C/C=C\CCCC(=O)O)[C@@H](O)C[C@H]1O [PGF2α, prostaglandin F2α] | 2.7 ± 1.7 | 81 ± 9 µM | –
CCCCCC/C=C\CCCCCCCC(=O)O [PLA, palmitoleic acid] | 11.9 ± 2.3 | 3.7 ± 0.5 µM | –
CCCCC[C@H](O)/C=C/[C@@H]1[C@@H](C/C=C\CCCC(=O)NCCO)[C@@H](O)C[C@H]1O [Prostamide F2α] | 0.1 ± 2.6 | – | Ki [1, 5]: > 200 µM; Binding to Δ^1–28 L-PGDS, DAUDA displacement [1]: not found to bind with any appreciable affinity
O=C(O)C1[C@H](c2ccccc2)C(C(=O)Oc2cccc3ccccc23)[C@H]1c1ccccc1 (some centres unmarked) [SBFI-26] | 33.3 ± 2.2 | – | Ki [1, 5]: 3 ± 0.5 µM
CCCCCc1cc(O)c2c(c1)OC(C)(C)[C@@H]1CCC(C)=C[C@@H]21 [THC, Δ^9-tetrahydrocannabinol] | 14.0 ± 2.2 | – | Ki [1, 5]: 175 ± 26 µM
CCCCCc1cc(O)c2c(c1)OC(C)(C)[C@@H]1CCC(C(=O)O)=C[C@@H]21 [THC-COOH, 11-nor-9-carboxy-Δ^9-tetrahydrocannabinol] | 15.6 ± 1.3 | – | Ki [1, 5]: 7.8 ± 1.7 µM; Ki ([1]; DAUDA displacement): 7.8 ± 1.7 µM
CC1=C(/C=C/C(C)=C/C=C/C(C)=C/C(=O)O)C(C)(C)CCC1 [all-trans retinoic acid] | 71.1 ± 1.4 | – | Kd [4]: 290 nM
prostaglandin E2-glyceryl ester [PGE2-GE] | 15.1 ± 1.7 | – | Ki [1, 5]: 11.2 ± 1.2 µM
